In brackets after ≈: the same amount, converted by molar mass.
What was measured:
S. aureus ATCC 29213 = assay: Cell content quantification; format: cell-based, Staphylococcus aureus; conditions: ¼ and ⅛ MIC, versus untreated control
Method in brief: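 S. aureus ATCC 29213 master culture was started at OD600 0.1 with shaking at 175 rpm, 37 °C. At OD600 0.2 (early log) it was split and dosed at ¼ and ⅛ MIC, with a drug-free control. Cells were harvested when the control reached OD600 0.6; other samples were taken at volumes adjusted to an OD600 equivalent of 0.6. 3 mL was pelleted at 5000 × g, 5 min, 4 °C, and DNA/RNA/protein co-extracted with a kit. DNA and RNA were read by fluorometric broad-range assays, protein by BCA. Triplicate.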

[1] = test system: S. saprophyticus ATCC 15305; assay: MIC by broth microdilution; format: cell-based; conditions: Staphylococcus saprophyticus, ATCC15305, read-out: MIC SSAP
Method in brief: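 Broth microdilution per CLSI in cation-adjusted Mueller-Hinton broth (Staphylococcus spp.). Two-fold serial dilutions ran from 256 to 0.5 μg/mL, with an inoculum of ~5 × 10^5 CFU/mL. Plates were read after 20 h at 37 °C. MIC = lowest concentration with no observable growth.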

[2] = test system: B. subtilis strain BS1048 (RpoC-GFP); assay: Confocal fluorescence microscopy of GFP-tagged RNAP; format: cell-based; conditions: 8e added at ½ MIC, 15 min
Method in brief: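 BS1048 (RpoC-GFP) was plated on LB agar. […] 2.5 μL of culture was mounted on a fresh 1.2% agarose pad under a coverslip. Imaging used a confocal microscope with a 63×/1.3 oil objective and a mercury metal halide lamp.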

Structure (SMILES) | Total RNA levels (S. aureus ATCC 29213) | Total levels of DNA (S. aureus ATCC 29213) | Total levels of protein (S. aureus ATCC 29213) | MIC [1] | Localization of GFP-tagged RNAP fluorescence [2]
CO[C@H]1/C=C/O[C@@]2(C)Oc3c(C)c(O)c4c(O)c(c(/C=N/N5CCN(C)CC5)c(O)c4c3C2=O)NC(=O)/C(C)=C\C=C\[C@H](C)[C@H](O)[C@@H](C)[C@@H](O)[C@@H](C)[C@H](OC(C)=O)[C@@H]1C [rifampicin, reference compound] | significantly reduced | largely unaffected |  |  | 
O=C(O)c1ccc(C(F)(F)F)cc1C(=O)c1ccc(Sc2ccc(Cl)c(Cl)c2)c([N+](=O)[O-])c1 [8e, 2-(4-((3,4-Dichlorophenyl)thio)-3-nitrobenzoyl)-4-(trifluoromethyl)benzoic acid] | reducing the total levels of staphylococcal RNA in a dose-dependent manner | largely unaffected | reduced the total levels of protein | 0.5 to 1 mg/L (≈ 0.968 to 1.94 µM) | delocalized from the nucleoid

Reference: paper PMC7680358 (European journal of medicinal chemistry, 2020)
